According to ChEMBL document CHEMBL1134791, “2- and 3-substituted 1,4-naphthoquinone derivatives as subversive substrates of trypanothione reductase and lipoamide dehydrogenase from Trypanosoma cruzi: synthesis and correlation between redox cycling activities and in vitro cytotoxicity” (J Med Chem, 2001):

What was measured:
[1] = substrate: CC1=C(CCC(=O)O)C(=O)c2ccccc2C1=O; assay: The Michaelis-Menten constant for NADH oxidation by pig heart LipDH (lipoamide dehydrogenase)
[2] = substrate: CC1=C(CCCNC(=O)OC(C)(C)C)C(=O)c2c(O)cccc2C1=O; assay: as above
[3] = substrate: CC1=C(CCC(=O)O)C(=O)c2c(O)cccc2C1=O; assay: as above
[4] = substrate: CC1=C(CCC(=O)NCCCN2CCN(C)CC2)C(=O)c2c(O)cccc2C1=O; assay: as above
[5] = substrate: CC1=C(CCCNC(=O)OC(C)(C)C)C(=O)c2ccccc2C1=O; assay: as above
[6] = substrate: CC1=C(CCC(=O)O)C(=O)c2ccccc2C1=O; assay: (§1) Vmax is the maximum velocity of the pig heart LipDH (lipoamide dehydrogenase) catalyzed NADH oxidation
Summary of the method: (§2)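 Recombinant T. cruzi LipDH (E. coli, purified) or pig heart LipDH, 0.1–2.5 µg/mL. Buffer was 50 mM potassium phosphate, 1 mM EDTA, pH 7.0, with 100 µM NADH and naphthoquinone at 10 µM–1.2 mM; all assays carried equal DMSO. Run at 31 °C, started with enzyme, NADH decrease followed at 340 nm. Km and Vmax from Lineweaver–Burk plots. At least duplicate.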

[7] = substrate: CC1=CC(=O)c2ccccc2C1=O; assay: as §1
Summary of the method: as §2

[8] = substrate: CC1=C(CCCNC(=O)OC(C)(C)C)C(=O)c2c(O)cccc2C1=O; assay: as §1
Summary of the method: as §2

[9] = substrate: CC1=C(CCC(=O)O)C(=O)c2c(O)cccc2C1=O; assay: as §1
Summary of the method: as §2

[10] = substrate: CC1=C(CCC(=O)NCCCN2CCN(C)CC2)C(=O)c2c(O)cccc2C1=O; assay: as §1
Summary of the method: as §2

[11] = substrate: CC1=C(CCC(=O)NCCCN2CCN(C)CC2)C(=O)c2ccccc2C1=O; assay: as §1
Summary of the method: as §2

[12] = substrate: CC1=CC(=O)c2c(O)cccc2C1=O; assay: as §1
Summary of the method: as §2

[13] = substrate: CC1=C(CCCNC(=O)OC(C)(C)C)C(=O)c2ccccc2C1=O; assay: as §1
Summary of the method: as §2

[14] = substrate: CC1=CC(=O)c2ccccc2C1=O; assay: (§3) The Michaelis-Menten constant for […] by pig heart LipDH (lipoamide dehydrogenase)
Summary of the method: as §2

[15] = substrate: CC1=C(CCC(=O)NCCCN2CCN(C)CC2)C(=O)c2ccccc2C1=O; assay: as §3
Summary of the method: as §2

[16] = substrate: CC1=CC(=O)c2c(O)cccc2C1=O; assay: as §3
Summary of the method: as §2

B1: Dihydrolipoyl dehydrogenase, mitochondrial (Sus scrofa), P09623 (protein)
chain: MQSWSRVYCTLAKRGHFNRIAHGLQGVSAVPLRTYADQPIDADVTVIGSGPGGYVAAIKAAQLGFKTVCIEKNETLGGTCLNVGCIPSKALLNNSHYYHMAHGKDFASRGIEMSEVRLNLEKMMEQKSNAVKALTGGIAHLFKQNKVVRVNGYGKITGKNQVTATKADGSTEVINTKNILIATGSEVTPFPGITIDEDTVVSSTGALSLKKVPEKMVVIGAGVIGVELGSVWQRLGADVTAVELLGHVGGIGIDMEVSKNFQRILQKQGFKFKLNTKVIGATKKSDGNIDVSIEAASGGKAEVITCDVLLVCIGRRPFTQNLGLEELGIELDPRGRIPVNTRFQTKIPNIYAIGDVVAGPMLAHKAEDEGIICVEGMAGGAVHIDYNCVPSVIYTHPEVAWVGKSEEQLKEEGIEYKVGKFPFAANSRAKTNADTDGMVKILGQKSTDRVLGAHIIGPGAGEMINEAALALEYGASCEDIARVCHAHPTLSEAFREANLAASFGKAINF
How did the Km [1] turn out when B1 was run?
Its Km is 40 µM.

And the Km [2]?
Its Km is 40 µM.

And the Km [3]?
The Km was 75 µM.

And the Km [4]?
Its Km is 15 µM.

And the Km [5]?
Its Km is 25 µM.

And the Vmax [6]?
Its Vmax is 1.52 µM/min/mg.

And the Vmax [7]?
Its Vmax is 11.5 µM/min/mg.

What about the Vmax [8] of the same protein?
Its Vmax is 1.66 µM/min/mg.

And the Vmax [9]?
Its Vmax is 2.2 µM/min/mg.

And the Vmax [10]?
Its Vmax is 1.09 µM/min/mg.

And the Vmax [11]?
The Vmax was 3.46 µM/min/mg.

And the Vmax [12]?
The Vmax was 25.3 µM/min/mg.

And the Vmax [13]?
The Vmax was 1.03 µM/min/mg.

And the Km [14]?
Its Km is 72 µM.

And the Km [15]?
Its Km is 110 µM.

What about the Km [16] of the same protein?
The Km was 74 µM.
